Results published in PMC7731903 (Clinical cancer research : an official journal of the …, 2018).
“Also recorded” adds a separate entry of the source.

Key:
Assay type in all cases: in vivo, human
[1] = Vincristine plasma PK in presence; settings: for AUC / AUC(0-inf) / clearance / Cmax / half-life: human, plasma, intravenous; for AUC: Geometric mean AUCτ (CV); for AUC(0-inf): Geometric mean AUC∞ (CV); for clearance: Geometric mean CL (CV); for Cmax: Geometric mean Cmax (CV); for half-life: Mean t1/2z (st. dev)
[2] = Alisertib plasma PK in patients; settings: for AUC / Cmax / Tmax: human, plasma, oral; for AUC: Geometric mean AUCτ (CV); for Cmax: Geometric mean Cmax (CV)
Procedure, shortened: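 Patients with relapsed/refractory aggressive B-cell NHL took oral test compound twice daily on days 1–7 of 21-day cycles, at 30 to 50 mg b.i.d. Cohorts received it with rituximab 375 mg/m2 i.v. on day 1, with or without vincristine 1.4 mg/m2 (max 2 mg) i.v. on days 1 and 8. Blood was drawn at prespecified times after the morning dose on cycle 1 days 1 and 7. Cmax, tmax and AUCτ were derived by noncompartmental analysis.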

[3] = system: relapsed/refractory aggressive B-cell lymphoma; experiment: Antitumor activity, investigator-assessed response
[4] = system: non-GCB DLBCL; experiment: Best response by cell of origin; settings: non-GCB-derived disease, 20 patients (MR + MRV)
[5] = system: GCB DLBCL; experiment: Best response by cell of origin; settings: MR + MRV; P = 0.058 vs non-GCB, two-sided Fisher exact test
[6] = 30 mg, alisertib 30 mg b.i.d. cohort, C1D1 (alisertib present), n=4
[7] = 30 mg, alisertib 30 mg b.i.d. cohort, C2D1 (alisertib absent), n=3
[8] = 30 mg, alisertib 30 mg b.i.d. cohort, C2D1 (alisertib absent), n=4
[9] = 40 mg, alisertib 40 mg b.i.d. cohort, C2D1 (alisertib absent), n=17
[10] = 40 mg, alisertib 40 mg b.i.d. cohort, C1D1 (alisertib present), n=22
[11] = 40 mg, alisertib 40 mg b.i.d. cohort, C2D1 (alisertib absent), n=16
[12] = 40 mg, alisertib 40 mg b.i.d. cohort, C1D1 (alisertib present), n=25
[13] = 50 mg, alisertib 50 mg b.i.d. cohort, C1D1 (alisertib present), n=3
[14] = 50 mg, alisertib 50 mg b.i.d. cohort, C2D1 (alisertib absent), n=2
[15] = 30 mg, MRV, alisertib 30 mg b.i.d., C1D1, n=4
[16] = 30 mg, MRV, alisertib 30 mg b.i.d., C1D7, n=4
[17] = 40 mg, MRV, alisertib 40 mg b.i.d., C1D7, n=20
[18] = 50 mg, MR, alisertib 50 mg b.i.d., C1D7, n=12
[19] = 50 mg, MRV, alisertib 50 mg b.i.d., C1D1, n=3
[20] = 50 mg, MRV, alisertib 50 mg b.i.d., C1D7, n=2

With `CC[C@]1(O)C[C@H]2CN(CCc3c([nH]c4ccccc34)[C@@](C(=O)OC)(c3cc4c(cc3OC)N(C=O)[C@H]3[C@@](O)(C(=O)OC)[C@H](OC(C)=O)[C@]5(CC)C=CCN6CC[C@]43[C@@H]65)C2)C1` [vincristine] the “Geometric mean ratio of vincristine AUC∞, presence vs absence of alisertib” value ([1]; MRV RP2D (alisertib 40 mg b.i.d.), 90% CI 82–115, n = 22) was 97%, the AUC [1, 6] was 69.2 ng·h/mL and the AUC ([1]; 30 mg, alisertib 30 mg b.i.d. cohort, C2D1 (alisertib absent), n=2) was 60.8 ng·h/mL. It also gave an AUC(0-inf) [1, 6] of 77 ng·h/mL, an AUC(0-inf) [1, 7] of 69 ng·h/mL and a clearance [1, 6] of 432 mL/min. It also gave a clearance [1, 8] of 483 mL/min, a Cmax [1, 8] of 98.2 ng/mL and a half-life [1, 6] of 20.2 h. The half-life [1, 7] was 19.9 h, the AUC ([1]; 40 mg, alisertib 40 mg b.i.d. cohort, C1D1 (alisertib present), n=24) was 60.1 ng·h/mL and the AUC [1, 9] was 67.8 ng·h/mL. The AUC(0-inf) [1, 10] was 78 ng·h/mL, the AUC(0-inf) [1, 11] was 77 ng·h/mL and the clearance [1, 12] was 427 mL/min. The clearance [1, 9] was 432 mL/min, the Cmax [1, 12] was 82.9 ng/mL and the Cmax [1, 9] was 87.3 ng/mL. For the same molecule, the half-life [1, 10] was 20 h, the half-life [1, 11] was 20.2 h and the AUC [1, 13] was 98 ng·h/mL. It also gave an AUC [1, 14] of 68.4 ng·h/mL, an AUC(0-inf) [1, 13] of 111 ng·h/mL and a clearance [1, 13] of 300 mL/min. The Cmax [1, 13] was 149 ng/mL, the Cmax [1, 14] was 120 ng/mL and the half-life [1, 13] was 25.6 h. For the same molecule, the Cmax ([1]; vincristine 1.4 mg/m^2 + rituximab, alisertib 30 mg b.i.d. cohort, C1D1 (alisertib present), n=4) was 120 ng/mL.

`COc1cc(Nc2ncc3c(n2)-c2ccc(Cl)cc2C(c2c(F)cccc2OC)=NC3)ccc1C(=O)O` [alisertib] gave an AUC [2, 15] of 5.22 µM·h, an AUC [2, 16] of 11.8 µM·h and a Cmax [2, 15] of 841 nM. For the same molecule, the Cmax [2, 16] was 1660 nM, the Tmax ([2]; 30 mg, Median Tmax (range), MRV, alisertib 30 mg b.i.d., C1D1, n=4) was 3.5 h and the Tmax ([2]; 30 mg, Median Tmax (range), MRV, alisertib 30 mg b.i.d., C1D7, n=4) was 3.1 h. The AUC ([2]; 40 mg, MRV, alisertib 40 mg b.i.d., C1D1, n=22) was 7.44 µM·h, the AUC [2, 17] was 14.9 µM·h and the Cmax ([2]; 40 mg, MRV, alisertib 40 mg b.i.d., C1D1, n=25) was 1090 nM. For the same molecule, the Cmax [2, 17] was 1950 nM, the Tmax ([2]; 40 mg, Median Tmax (range), MRV, alisertib 40 mg b.i.d., C1D1, n=25) was 3 h and the Tmax ([2]; 40 mg, Median Tmax (range), MRV, alisertib 40 mg b.i.d., C1D7, n=20) was 3.1 h. It also gave an AUC ([2]; 50 mg, MR, alisertib 50 mg b.i.d., C1D1, n=12) of 8.61 µM·h, an AUC [2, 18] of 18.7 µM·h and an AUC [2, 19] of 11.2 µM·h. For the same molecule, the AUC [2, 20] was 31.8 µM·h, the Cmax ([2]; 50 mg, MR, alisertib 50 mg b.i.d., C1D1, n=13) was 1400 nM and the Cmax [2, 18] was 2590 nM. It also gave a Cmax [2, 19] of 1670 nM, a Cmax [2, 20] of 3500 nM and a Tmax ([2]; 50 mg, Median Tmax (range), MR, alisertib 50 mg b.i.d., C1D1, n=13) of 3 h. It also gave a Tmax ([2]; 50 mg, Median Tmax (range), MR, alisertib 50 mg b.i.d., C1D7, n=12) of 2 h, a Tmax ([2]; 50 mg, Median Tmax (range), MRV, alisertib 50 mg b.i.d., C1D1, n=3) of 6.1 h and a Tmax ([2]; 50 mg, Median Tmax (range), MRV, alisertib 50 mg b.i.d., C1D7, n=2) of 2.5 h. For the same molecule, the Tmax ([2]; tmax after dose, with both MR and MRV) was roughly 3 h, the “Increase of alisertib exposures with dose” value ([2]; over the range of 30 to 50 mg b.i.d.) was “approximately dose-proportional” and the “ORR (CR + PR)” value ([3]; 37 response-evaluable patients (MR + MRV), n = 14) was 38%. The CR ([3]; Total MR + MRV, N=37) was 7 (19) n (%), the “ORR (CR + PR)” value ([3]; Total MR + MRV, N=37) was 14 (38) n (%) and the PD ([3]; Total MR + MRV, N=37) was 11 (30) n (%). For the same molecule, the PR ([3]; Total MR + MRV, N=37) was 7 (19) n (%), the “Complete responses (CR)” value ([3]; all patients (MR + MRV)) was “Seven” and the “Median PFS” value ([3]; all patients (MR + MRV)) was 5.1 months. The “Partial responses (PRs)” value ([3]; all patients (MR + MRV)) was 7 patients, the “Median DOR” value ([3]; patients with a best response of CR, range 9.0–35.7) was 14.3 months and the “Median PFS” value ([3]; patients with a best response of CR, range 10.1–36.9) was 16.4 months. For the same molecule, the “Median DOR” value ([3]; responding patients (MR + MRV)) was 10.2 months, the “Patients achieving first response by the end of cycle 2” value ([3]; responding patients (MR + MRV)) was 57% and the “PR as best response” value ([4]; 3 patients) was 15%. The “CR as best response” value ([4]; 6 patients) was 30% and the “Objective response in GCB-derived disease” value [5] was “None of the 7 response-evaluable patients; also recorded: no patients with GCB-derived disease (9/29) achieved an objective response”.
